Assay outcomes (PubChem BioAssay)
This is a sample that favours compounds with a hit; in the whole collection about 1.8% have one here.
Runt-CBFb FRET: inhibitors of RUNX1 Runt–CBFb binding, primary screen, biochemical, FRET, Cerulean-Runt, Venus-CBFb, uHTS. Cerulean-Runt/Venus-CBFb FRET ratio 530/480, 1 h. inhibition, % at 20 µM. Runt-related transcription factor 1 (Homo sapiens) + Core-binding factor subunit beta …. actives 0.46% (n = 220,000);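 active means inhibition over about 50% at 20 µM in the single-dose screen, limit read from the data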;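 further: 0% = DMSO wells and 100% = excess unlabeled CBFb competitor control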
Target sequence (Q01196 whole entry, looked up): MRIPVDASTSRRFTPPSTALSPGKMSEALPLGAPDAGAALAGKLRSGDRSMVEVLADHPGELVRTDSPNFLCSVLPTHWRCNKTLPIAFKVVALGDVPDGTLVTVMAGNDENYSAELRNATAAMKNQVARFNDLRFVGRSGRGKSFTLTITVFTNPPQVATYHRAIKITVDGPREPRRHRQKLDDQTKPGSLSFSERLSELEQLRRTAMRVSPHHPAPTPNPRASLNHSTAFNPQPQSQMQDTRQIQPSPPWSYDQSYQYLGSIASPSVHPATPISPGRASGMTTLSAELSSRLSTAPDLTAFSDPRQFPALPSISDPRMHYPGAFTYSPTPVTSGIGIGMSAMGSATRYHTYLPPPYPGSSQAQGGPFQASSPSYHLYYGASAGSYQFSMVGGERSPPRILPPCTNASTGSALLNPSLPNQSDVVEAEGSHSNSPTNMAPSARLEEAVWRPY
Target sequence (Q13951 whole entry, looked up): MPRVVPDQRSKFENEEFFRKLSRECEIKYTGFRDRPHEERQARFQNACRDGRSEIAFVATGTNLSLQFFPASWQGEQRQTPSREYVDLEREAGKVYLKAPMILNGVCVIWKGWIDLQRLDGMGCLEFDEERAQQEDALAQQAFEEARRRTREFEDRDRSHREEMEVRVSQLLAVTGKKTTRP
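System: Cerulean-labeled Runt domain protein | Quantity: 100 nM of each labeled protein | Schedule: 1 h compound exposure, room temperature | Detection: Fluorescence energy transfer, 422 nm excitation, 530/480 nm emission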
RanGTP-Impb inh: inhibitors of RanGTP-importin-beta interaction, primary screen, biochemical, FRET, CFP-Ran, YFP-importin-beta, homogeneous. Ran GTPase (GTP-bound) - importin-beta complex. AID 2216, 2009. cell-free CFP-Ran/YFP-importin-beta FRET ratio. actives 1.1% (n = 300,000). inhibition, % (concentration not given with the values);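 active means more than half of the replicate wells show a fall in the fluorescence ratio signal beyond about 16%, limit read from the data, passing the limit was not always enough; inconclusive means exactly half of the replicate wells pass the set limit; inactive means fewer than half of replicates pass the limit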;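 further: 0% = DMSO wells and 100% = Ran loaded with GDP instead of GTP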
Platelet DG rel: inhibitors of platelet dense granule secretion, primary screen, cell-based, MLPCN, human platelets | human platelet-rich plasma, SFLLRN dense granule ATP release, luminescence | inhibition, %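 (compounds screened at 7.5 µM in platelet-rich plasma)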 | actives 0.22% (n = 300,000) | AID 1663, 2009;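 active means mean replicate score, as percent of positive control, at or above 50; inconclusive means mean below 50 but at least one replicate at or above 50; inactive means mean and every replicate below 50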
Runt-SMMHC FRET: inhibitors of RUNX1 Runt–CBFb-SMMHC binding, primary screen, biochemical, FRET, Cerulean-Runt, Venus-CBFb-SMMHC, uHTS; Cerulean-Runt/Venus-CBFb-SMMHC FRET ratio 530/480, 1 h; inhibition, % at 20 µM; actives 0.74% (n = 220,000); AID 1434, 2008;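 active means mean inhibition across duplicate retests at 20 µM reaching about 50%, limit read from the data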;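 further: 0% = DMSO wells and 100% = wells with excess untagged CBFb-SMMHC; inhibitors lower the FRET ratio by blocking Runt binding to CBFb-SMMHC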
Rce1 inhib: yeast Rce1p protease inhibitors, primary screen, biochemical, fluorescence, cell-free homogeneous; CAAX prenyl protease 2 (Saccharomyces cerevisiae (strain ATCC 204508 / S288c)), Q03530; yeast membranes, quenched prenylated peptide cleavage fluorescence; calls only; actives 0.27% (n = 290,000); AID 2563, 2010;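 active means fall in fluorescence gain of 50% or more versus controls, with final raw signal at or below 3038400; inconclusive means same 50% fall but final raw signal above 3038400; inactive means fall in fluorescence gain under 50%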;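 further: plate controls were neutral control wells for no effect and wells lacking membranes for full effect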
* marks the source's active call; other numbers are inactive results.

O=C(NCCCNC(=O)c1ccc(-c2cc(Cl)ccc2Cl)o1)c1cnccn1 was read as RanGTP-Impb inh -0.5, Platelet DG rel 2.3 and Rce1 inhib inactive.
`c1ccc(N2N=C(c3cccs3)CC2c2ccco2)cc1` (stereo not given) gave Runt-CBFb FRET 32.3, RanGTP-Impb inh 0.6, Platelet DG rel -1.4, Runt-SMMHC FRET 81.6* and Rce1 inhib inactive.
O=C(CSCc1c(Cl)cccc1Cl)NCc1ccco1 was read as Runt-CBFb FRET 0.2, RanGTP-Impb inh -3.0, Platelet DG rel 83.5*, Runt-SMMHC FRET -1.1 and Rce1 inhib inactive.
`CC1CN(c2nc3ccccn3c(=O)c2/C=C(\C#N)C(N)=O)CC(C)O1` (stereo not given) gave Runt-CBFb FRET 93.8*, RanGTP-Impb inh -1.4, Platelet DG rel -0.9, Runt-SMMHC FRET 7.9 and Rce1 inhib inactive.
Screening CCCCCn1c(N)c(C#N)c2nc3ccccc3nc21 returned Runt-CBFb FRET 84.9*, RanGTP-Impb inh 44.4*, Platelet DG rel -3.4, Runt-SMMHC FRET 63.4* and Rce1 inhib inactive.
Screening CNc1cc(C)c(C#N)c2nc3ccccc3n12 returned RanGTP-Impb inh 8.1, Platelet DG rel -2.5 and Rce1 inhib inactive.
`c1cncc(CNC2CCCc3ccccc32)c1` (stereo not given) gave Runt-CBFb FRET -1.6, RanGTP-Impb inh -2.9, Platelet DG rel -2.7, Runt-SMMHC FRET -2.2 and Rce1 inhib inactive.
For O=C(O)CCC(=O)Nc1ccc(Br)c(Cl)c1 the results were Runt-CBFb FRET 99.5*, RanGTP-Impb inh -2.5, Platelet DG rel 4.9, Runt-SMMHC FRET 2.8 and Rce1 inhib inactive.
`Cc1ccc(S(=O)(=O)/C(C#N)=C/c2c(N3CCC(C(N)=O)CC3)nc3ccccn3c2=O)cc1` gave Runt-CBFb FRET -1.5, RanGTP-Impb inh 34.2*, Platelet DG rel -0.9, Runt-SMMHC FRET -6.7 and Rce1 inhib inactive.
`COC(=O)C1CCCN1S(=O)(=O)c1ccc([N+](=O)[O-])cc1` (stereo not given) gave RanGTP-Impb inh 10.6, Platelet DG rel 7.9 and Rce1 inhib inactive.
Screening c1ccc2[nH]c(-c3ccc4c(c3)OCO4)nc2c1 returned RanGTP-Impb inh 2.7, Platelet DG rel 73.1* and Rce1 inhib inactive.
For O=C(Nc1cccc(S(=O)(=O)N2CCCCC2)c1)C1CC(=O)N(Cc2ccco2)C1 (stereo not given) the results were Runt-CBFb FRET 1.2, RanGTP-Impb inh 40.4*, Platelet DG rel 2.8, Runt-SMMHC FRET -3.2 and Rce1 inhib inactive.
For CC(C)CN(C(=O)c1ccc(-n2cncn2)c([N+](=O)[O-])c1)C1CCS(=O)(=O)C1 (stereo not given) the results were RanGTP-Impb inh -1.1, Platelet DG rel -0.3 and Rce1 inhib inactive.
C=CCn1c(N)c(C(=O)Nc2ccc(C)c(C)c2)c2nc3ccccc3nc21 was read as Runt-CBFb FRET 3.1, RanGTP-Impb inh 5.5, Platelet DG rel -2.3, Runt-SMMHC FRET 18.8 and Rce1 inhib inactive.
For CN(C)S(=O)(=O)c1ccc(S(=O)(=O)Nc2ccc3c(c2)oc2ccccc23)cc1 the results were Runt-CBFb FRET -2.8, RanGTP-Impb inh 1.1, Platelet DG rel 4.1, Runt-SMMHC FRET 1.2 and Rce1 inhib inactive.
For CC(C)C(=O)N1CCN(c2nc(-c3ccccc3)c3c(c2C#N)CCCC3)CC1 the results were Runt-CBFb FRET -3.1, RanGTP-Impb inh -1.0, Platelet DG rel 4.0, Runt-SMMHC FRET 0.1 and Rce1 inhib active.
CCN(CC)c1ccc(/C=N/N(c2ccccc2)c2ccccc2)c(O)c1 was read as Runt-CBFb FRET 3.4, RanGTP-Impb inh -6.1, Platelet DG rel -7.2, Runt-SMMHC FRET 5.2 and Rce1 inhib inactive.
CN(C)CCCNC(=S)NCCNc1nc2cc3c(cc2cc1C#N)OCO3 was read as Runt-CBFb FRET 83.6*, RanGTP-Impb inh 71.6*, Platelet DG rel -6.0, Runt-SMMHC FRET 112.7* and Rce1 inhib inactive.
CC(C)CC(=O)Nc1ccc(C(=O)COC(=O)C2=COCCO2)cc1 was read as RanGTP-Impb inh 0.9, Platelet DG rel -6.4 and Rce1 inhib inactive.
`O=C(NCc1ccccc1)C(c1ccccc1)N(C(=O)c1csnn1)c1ccccc1` (stereo not given) gave RanGTP-Impb inh 4.4, Platelet DG rel 13.5 and Rce1 inhib inactive.
O=C(CNCCc1ccc(Cl)cc1)Nc1ccc(C(=O)N2CCCCC2)cc1 was read as RanGTP-Impb inh 1.9, Platelet DG rel -6.7 and Rce1 inhib inactive.
For COc1ccc(OCC(=O)Nc2cccc(-c3nc4ccccc4[nH]3)c2)cc1 the results were Runt-CBFb FRET -1.9, RanGTP-Impb inh 30.7*, Platelet DG rel -10.6, Runt-SMMHC FRET 1.8 and Rce1 inhib inactive.
`Cc1cc(NC(=O)c2ccccc2Cl)no1` gave Runt-CBFb FRET -0.2, RanGTP-Impb inh 0.3, Platelet DG rel inconclusive, Runt-SMMHC FRET -1.1 and Rce1 inhib inactive.
COc1ccccc1-c1nnc(N)s1 was read as Runt-CBFb FRET 0.2, RanGTP-Impb inh -2.1, Platelet DG rel 7.5, Runt-SMMHC FRET 2.1 and Rce1 inhib active.
Cc1ccc(C2C(C#N)=C(N)SC(N)=C2C#N)c(C)c1 was read as Runt-CBFb FRET 9.8, RanGTP-Impb inh 46.7*, Platelet DG rel -11.8, Runt-SMMHC FRET 27.0 and Rce1 inhib inactive.
`O=C(COc1ccccc1Cl)Nc1ccc(C(=O)N2CCCCC2)cc1` gave RanGTP-Impb inh -2.5, Platelet DG rel -0.2 and Rce1 inhib inactive.
Screening CC(=O)NS(=O)(=O)c1ccc(NC(=O)CC(C)c2ccccc2)cc1 (stereo not given) returned Runt-CBFb FRET 0.8, RanGTP-Impb inh 7.9, Platelet DG rel 1.7, Runt-SMMHC FRET 3.7 and Rce1 inhib inactive.
`Cc1cc(C)c2c(N)c3ccccc3nc2n1` gave Runt-CBFb FRET 10.9, RanGTP-Impb inh 134.8*, Platelet DG rel -1.0, Runt-SMMHC FRET 77.9* and Rce1 inhib inactive.
`COc1ccc(C2=NN(C(=O)CCC(=O)O)C(c3cccs3)C2)cc1` (stereo not given) gave Runt-CBFb FRET 2.5, RanGTP-Impb inh -0.7, Platelet DG rel -1.5, Runt-SMMHC FRET 3.7 and Rce1 inhib active.
Screening Cc1nnc(NC(=O)CSc2nccn2Cc2ccc(F)cc2)s1 returned RanGTP-Impb inh 5.1, Platelet DG rel 6.6 and Rce1 inhib inactive.
`CCN(CC)CCN(C(=O)c1ccc2ccccc2c1)c1nc2ccc(F)cc2s1` gave RanGTP-Impb inh -0.3, Platelet DG rel -8.2 and Rce1 inhib active.
Screening Cc1ccc(C2C3CN(C(C)C)CC=C3C(C#N)=C(N)C2(C#N)C#N)cc1 (stereo not given) returned Runt-CBFb FRET 80.6*, RanGTP-Impb inh 63.2*, Platelet DG rel 5.5, Runt-SMMHC FRET 62.6* and Rce1 inhib inactive.
Cc1nc2c(=O)oc3ccccc3c2n1-c1ccccc1 was read as Runt-CBFb FRET 1.0, RanGTP-Impb inh -1.3, Platelet DG rel -1.8, Runt-SMMHC FRET 0.6 and Rce1 inhib inactive.
For CN1c2ccccc2-c2nc3ccccc3n2C1c1cccs1 (stereo not given) the results were Runt-CBFb FRET 11.1, RanGTP-Impb inh inconclusive, Platelet DG rel 3.1, Runt-SMMHC FRET 29.9 and Rce1 inhib active.
